“Also recorded” adds a separate entry of the source.
What was measured:
[1] = tested on: subcutaneous PC-3 xenograft tumors; assay: PC-3 xenograft tumor growth in nude mice; format: in vivo, athymic nude mice; conditions: versus vehicle
[2] = tested on: Akt and PHLPP1 membrane localization in LNCaP cells; assay: Immunocytochemistry of cellular distribution of Akt and PHLPP1 in LNCaP cells; format: cell-based; conditions: serum-free medium, 24 h
[3] = tested on: phosphorylation of Akt (Ser473), MDM2 and IKK in PC-3 cells; assay: Western blot of Akt signaling in PC-3 cells; format: cell-based; conditions: different concentrations, 24 h
PH domain of PHLPP1 = biological target: T1, PH domain of PHLPP1 (Homo sapiens, UniProt O60346); assay: SPR binding to the PHLPP1 PH domain
T1 sequence (O60346 536-636 limits assumed): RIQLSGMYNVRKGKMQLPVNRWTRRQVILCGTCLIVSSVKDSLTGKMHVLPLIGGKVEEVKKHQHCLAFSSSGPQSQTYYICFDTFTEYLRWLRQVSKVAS
Outline: (§1)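 Surface plasmon resonance: GST-tagged PH-domain fusion protein amine-coupled to a CM5 chip at 17000 response units. Test compound injected at 1–20 µM at a flow rate of 30 µL/min. DMSO at 1% (v/v) or less in samples and running buffer.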

[4] = tested on: phosphorylation of Ser473-Akt, MDM2 and IKK in PC-3 xenograft tumors; assay: Western blot of Akt signaling markers in PC-3 tumor lysates; format: in vivo, athymic nude mice; conditions: after 21 days
PH domain of ILK = biological target: T2, PH domain of ILK (Homo sapiens, UniProt Q13418); assay: SPR binding to the ILK PH domain
T2 sequence (Q13418 180-212 limits assumed): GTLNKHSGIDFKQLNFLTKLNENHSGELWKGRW
Outline: as §1

PH domain of PDK1 = biological target: T3, PH domain of PDK1 (Homo sapiens, UniProt O15530); assay: SPR binding to the PDK1 PH domain
T3 sequence (O15530 459-550 limits assumed): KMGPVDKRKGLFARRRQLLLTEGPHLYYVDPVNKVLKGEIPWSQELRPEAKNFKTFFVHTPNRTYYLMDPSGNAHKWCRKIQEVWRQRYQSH
Outline: as §1

[5] = tested on: phosphorylation of Akt (Ser473), MDM2 and IKK in LNCaP cells; assay: Western blot of Akt signaling in LNCaP cells; format: cell-based; conditions: different concentrations, 24 h
Outline: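 Lines kept in RPMI 1640 with 10% FBS at 37 °C, 5% CO₂. LNCaP were seeded on poly-L-lysine-coated flasks (12000 cells/cm²) for 24 h, then dosed in serum-free RPMI. Cells got test compound for 24 h, then were scraped and lysed in 1% SDS/Tris pH 8 buffer with protease inhibitors. Lysates were spun at 14000g and BCA-normalized, then run on SDS-PAGE/nitrocellulose, probed with primary antibody (1:1000, overnight, 4 °C) and HRP secondary, and detected by ECL.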

[6] = tested on: ILK distribution in LNCaP cells; assay: Immunocytochemistry of cellular distribution of ILK in LNCaP cells; format: cell-based; conditions: serum-free medium, 24 h
Outline: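 LNCaP cells seeded on poly-L-lysine-coated surfaces at 12000 cells/cm² for 24 h, then exposed to test compound in serum-free RPMI 1640 for 24 h. Fixed in 4% formaldehyde for 20 min, permeabilised with 0.1% Triton X-100 for 15 min at room temperature, blocked in 1% FBS for 1 h. Endogenous ILK stained with antibody (1:300) overnight, then Alexa Fluor-conjugated secondary (1:500) for 2 h. Nuclei stained with DAPI; imaged by confocal microscopy.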

[7] = tested on: membrane translocation of Akt and PHLPP1 in LNCaP cells; assay: Western blot of membrane versus cytoplasmic fractions of LNCaP cells; format: cell-based; conditions: 24 h
PC-3 cells = assay: MTT cell viability assay in PC-3 cells; format: cell-based; conditions: 24 h exposure in serum-free medium
Outline: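 PC-3 cells plated uncoated at 5000 cells/well in 10% FBS. After 24 h, exposed to test compound in serum-free medium for 24 h. MTT added (0.5 mg/mL final) for 2 h, then medium replaced with DMSO and absorbance read at 595 nm. Viability expressed as % of vehicle-treated control; n = 6, means ± SD.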

[8] = ip injection 50 mg/kg once daily for 21 days
[9] = oral gavage 100 mg/kg once daily

Structure (SMILES) | Suppression of PC-3 xenograft tumor growth [1, 8] | Localization of Akt and PHLPP1 to the plasma membrane ([2]; 10 µM) | Phosphorylation level of Akt (Ser473) and/or MDM2 and IKK [3] | Phosphorylation levels of Akt, MDM2 and IKK in tumor lysates [4, 9] | Phosphorylation level of Akt (Ser473) and/or MDM2 and IKK [5] | Localization of Akt and PHLPP1 to the plasma membrane ([2]; 5 µM) | also measured
Cc1c(O)cc2c(c1C)O[C@@](C)(CCCC(C)C)CC2 [Compound 3, (S)-2,7,8-trimethyl-2-(4-methylpentyl)chroman-6-ol] | significantly suppressed PC-3 xenograft tumor growth | facilitated the localization of Akt and PHLPP1 to the plasma membrane | dose-dependently reduced the phosphorylation level of Akt and/or MDM2 and IKK | unable to affect any of these signaling markers | dose-dependently reduced the phosphorylation level of Akt and/or MDM2 and IKK | – | Suppression of PC-3 xenograft tumor growth ([1]; oral gavage 100 mg/kg once daily for 21 days, 100 mg/kg): not apparent; also recorded: no in vivo tumor-suppressive activity; Kd (PH domain of PHLPP1): 0.69 ± 0.36 µM; Kd (PH domain of ILK): 8.7 ± 3.6 µM; Kd (PH domain of PDK1): 10.2 ± 1.2 µM; Cellular distribution of ILK ([6]; 10 µM): Lack of effect
Cc1c(S(N)(=O)=O)cc2c(c1C)OC(C)(CCCC(C)C)CC2 (centres unmarked) [Compound 20] | equipotent in suppressing PC-3 tumor growth irrespective of the route of administration | – | dose-dependently reduced the phosphorylation level of Akt and/or MDM2 and IKK | parallel decreases in the phosphorylation levels of Akt, MDM2, and IKK | dose-dependently reduced the phosphorylation level of Akt and/or MDM2 and IKK | facilitated the localization of Akt and PHLPP1 to the plasma membrane | Suppression of PC-3 xenograft tumor growth ([1]; oral gavage 100 mg/kg once daily for 21 days): equipotent in suppressing PC-3 tumor growth irrespective of the route of administration; Phosphorylation levels of Akt, MDM2 and IKK in tumor lysates ([4]; ip injection 50 mg/kg once daily): parallel decreases in the phosphorylation levels of Akt, MDM2, and IKK; Membrane translocation of Akt and PHLPP1 (membrane versus cytoplasmic fractions) [7]: higher potency than 3 in facilitating the membrane translocation; Cellular distribution of ILK ([6]; 5 µM): Lack of effect; also recorded: no apparent changes in the distribution of ILK
CC(C)CCCC1(C)CCc2cc(S(N)(=O)=O)cc(Br)c2O1 (centres unmarked) [Compound 22] | – | – | dose-dependently reduced the phosphorylation level of Akt and/or MDM2 and IKK | – | dose-dependently reduced the phosphorylation level of Akt and/or MDM2 and IKK | facilitated the localization of Akt and PHLPP1 to the plasma membrane | –
CC(C)CCCC1(C)CCc2cc(S(N)(=O)=O)cc(F)c2O1 (centres unmarked) [Compound 21] | – | no change in the cellular distribution of Akt or PHLPP1 | failed to elicit Ser473-Akt dephosphorylation | – | failed to elicit Ser473-Akt dephosphorylation | – | –
COc1cc2c(c(C)c1C)OC(C)(CCCC(C)C)CC2 (centres unmarked) [Compound 5] | – | – | – | – | – | – | Antiproliferative effect (IC50) in PC-3 cells (PC-3 cells): remained inactive

— article PMC4720140 (Journal of medicinal chemistry, 2015)
